We go through two compounds from ChEMBL document CHEMBL4715860 (J Med Chem, 2020).

What is called Cmax is the maximum level reached in the sampled fluid or tissue. The term Ki denotes the dissociation constant of the complex between target and ligand, obtained from inhibition or displacement. As a reminder, the Tmax is the time from dosing to the highest level. The term Kd denotes the concentration at which binding is half-saturated. One may read the AUC as concentration integrated over time. A lower AUC goes with less exposure. The efflux ratio is a quotient of directional permeabilities that is used to spot active efflux.

For data set [1], the system named is Mus musculus. Description: In vivo inhibition of PI3Kalpha in C57BL/6J mouse assessed as increase in plasma glucose concentration at 25 mg/kg, po measured after 8 hrs by glucoseoxidase-peroxide coupled colorimetric assay. The data set is classed as functional, organism-based. Put shortly: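 Female C57BL/6J mice given one oral dose (25 mg/kg); plasma insulin and glucose monitored over time, mean ± SEM.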

In data set [2] the test system is Mus musculus. As to the kind of experiment: In vivo inhibition of mTORC1 signalling in C57BL/6J mouse assessed as reduction in RPS6 phosphorylation at S235/236 residue in brain at 25 mg/kg, po measured after 0.5 to 2 hrs by Western blot analysis. The data set is classed as functional, organism-based. The note with it: time 0.5-2 hrs. Put shortly:
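Time course in female C57BL/6J mice after 25 mg/kg p.o.: cortex taken at set time points and western blotted for pS6 and pPKB. Signals quantified against α-tubulin as % of control cortex; n = 3 per time point and n = 9 controls. Brain compound level measured in the same mice.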

Data set [3] can be described thus: Cmax in C57BL/6J mouse plasma at 25 mg/kg, po administered as single dose by mass spectrometry based UHPLC analysis. The data set is classed as ADME, organism-based. Details: route oral, dose 25 mg/kg. Put shortly: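 One oral dose of 25 mg/kg to female C57BL/6J mice. Plasma and brain concentrations followed over time, n = 3 per time point (mean).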
Data set [4] concerns the target Serine/threonine-protein kinase mTOR (Homo sapiens, UniProt P42345). Description: Inhibition of alexa fluor 647-labeled kinase tracer 314 binding to recombinant human N-terminal GST-tagged mTOR (1360 to 2549 residues) expressed in baculovirus expression system measured after 60 mins by TR-FRET based LanthaScreen Eu kinase binding assay. (In general: TR-FRET usually uses a lanthanide donor and a delayed reading to cut background.)

A short description of data set [5]: Toxicity in Balb/c nude mouse assessed as change in body weight at 100 mg/kg, po administered once daily for 14 days measured for 7 days starting from post last dose. The data set is classed as organism-based. As to conditions: in vivo, 504 h, time 21 day.
The subject of data set [6] is Mus musculus. Description: In vivo inhibition of mTORC2 signalling pathway in C57BL/6J mouse assessed as reduction in PKB/Akt phosphorylation at Ser473 in brain at 25 mg/kg, po incubated for 30 mins by Western blot analysis. It counts as functional, organism-based. Put shortly: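 Female C57BL/6J mice dosed at 25 mg/kg p.o.; cortex collected 30 min later and lysed. Equal protein run on SDS-PAGE and western blotted for pS6(Ser235/236), pPKB(Ser473) and α-tubulin, detected by HRP secondary antibodies and ECL. Signal expressed as % of control cortex, n = 3, mean ± SEM, unpaired t-test.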
Background: In western blotting, separated proteins are transferred to a membrane and probed.

Data set [7] is described as follows: Metabolic stability in Beagle dog hepatocytes assessed as half-life at 5 uM incubated for 3 hrs by LC-MS analysis. The data set is classed as ADME, cell-based, Canis lupus familiaris, Hepatocyte. Put shortly:
(§1)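 Cryopreserved primary hepatocytes in suspension from CD-1 mouse, Sprague-Dawley rat, Beagle dog and human. Compound at 5 μM final (from 10 mM DMSO stock). Samples taken at 0, 15, 60, 90 and 180 min and quenched with ACN plus internal standard. Parent quantified by LC-MS. Hepatocyte-free medium incubations served as negative control; 7-ethoxycoumarin as positive control. Duplicate; CLint per 10^6 cells and t1/2.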

A short description of data set [8]: Elimination half life in C57BL/6J mouse plasma at 10 mg/kg, po administered once a day for 4 consecutive days by mass spectrometry based UHPLC analysis. The data set is classed as ADME, organism-based. As to conditions: time 4 day, read-out: beta t1/2 (converted). The method in brief:
(§2)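 Female C57BL/6J mice given 10 mg/kg p.o. in 20% Captisol once daily for 4 consecutive days. Plasma and brain sampled after the final dose on day 4, n = 3 per time point.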

A short description of data set [9]: Cmax in C57BL/6J mouse brain at 10 mg/kg, po administered once a day for 4 consecutive days by mass spectrometry based UHPLC analysis. The data set is classed as ADME, organism-based. The arrangement: route oral, dose 10 mg/kg, time 4 day. The method in brief:
as §2

Data set [10] in a line: Tmax in C57BL/6J mouse plasma at 10 mg/kg, po administered as single dose by mass spectrometry based UHPLC analysis. The data set is classed as ADME, organism-based. Put shortly:
(§3)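 Female C57BL/6J mice dosed orally at 10 mg/kg in 20% Captisol, either once or once daily for 4 days with sampling after the last dose on day 4. Plasma and brain concentrations followed over time. Tmax taken from at least 3 time points.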

For a further data set, the target named is T1, CYP1A1 (Homo sapiens, UniProt P04798).
T1 sequence (P04798 whole entry): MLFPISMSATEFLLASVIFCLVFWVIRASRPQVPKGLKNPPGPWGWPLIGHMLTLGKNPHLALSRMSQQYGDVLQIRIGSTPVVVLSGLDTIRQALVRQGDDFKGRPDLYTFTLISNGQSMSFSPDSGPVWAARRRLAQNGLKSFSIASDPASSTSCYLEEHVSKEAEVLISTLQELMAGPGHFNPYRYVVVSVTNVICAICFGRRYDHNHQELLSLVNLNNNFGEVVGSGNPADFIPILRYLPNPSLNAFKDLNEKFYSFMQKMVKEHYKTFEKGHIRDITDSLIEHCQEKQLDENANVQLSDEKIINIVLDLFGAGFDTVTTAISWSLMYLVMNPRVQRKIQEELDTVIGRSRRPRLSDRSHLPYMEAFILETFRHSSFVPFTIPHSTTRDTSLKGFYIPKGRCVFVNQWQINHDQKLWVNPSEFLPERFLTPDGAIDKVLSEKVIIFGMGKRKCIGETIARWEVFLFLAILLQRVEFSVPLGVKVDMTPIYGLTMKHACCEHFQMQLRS
Description: Drug metabolism assessed as human recombinant CYP1A1 expressed in baculovirus infected insect cells-mediated metabolism by measuring parent compound remaining at 1 uM incubated for 60 mins in presence of NADPH regenerating system by UHPLC based LC-MS analysis. It counts as ADME. As to conditions: read-out: Stabilty.

A short description of data set [11]: Tmax in C57BL/6J mouse brain at 10 mg/kg, po administered once a day for 4 consecutive days by mass spectrometry based UHPLC analysis. The data set is classed as ADME, organism-based. The note with it: time 4 day. The method in brief: as §3
Data set [12] has as its target Phosphatidylinositol 3-kinase catalytic subunit type 3 (Homo sapiens, UniProt Q8NEB9). As to the kind of experiment: Binding affinity to wild-type human partial length VPS34 (S282 to H879 residues) expressed in HEK293 cells measured after 1 hr by Kinomescan method. It counts as cell-based. The method in brief:
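Compound given as an 11-point threefold series from 30 μM, in technical duplicate. Kd from a Hill fit with slope fixed at −1.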

Data set [13] can be described thus: AUC (0 to 8 hrs) in C57BL/6J mouse plasma at 10 mg/kg, po administered once a day for 4 consecutive days by mass spectrometry based UHPLC analysis. The data set is classed as ADME, organism-based. Details: route oral, time 4 day, dose 10 mg/kg. The method in brief:
as §2

Data set [14] in a line: Toxicity in Tsc1-GFAP knockout Balb/c mouse assessed as change in body weight at 50 mg/kg, po bid. The note with it: in vivo. It counts as organism-based. The method in brief: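 Tsc1GFAPCKO mice dosed orally from P21 at 10, 25, 50 mg/kg or 50 mg/kg bid. Body weight tracked during the survival study; mean ± SEM.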
Data set [15] is described as follows: Metabolic stability in Sprague-Dawley rat hepatocytes assessed as half-life at 5 uM incubated for 3 hrs by LC-MS analysis. The data set is classed as ADME, cell-based, Hepatocyte. The method in brief:
as §1

In the next data set the test system is P-glycoprotein. Description: Substrate activity at human P-glycoprotein stably expressed in MDCK cells assessed as efflux ratio at 1 uM measured after 5 to 20 mins by UPLC-MS/MS analysis. It counts as ADME, cell-based. As to conditions: MDCK-MDR1, time 5-20 min. Put shortly:
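CRISPR canine-MDR1-knockout MDCKII cells stably expressing human MDR1, with the knockout parent line as control. Cells grown 5 days on TransWell filters and preincubated in HBSS 30 min at 37 °C. Compound at 1 μM added apical or basolateral. Receiver sampled at 5, 10 and 20 min; UPLC-MS/MS.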

Each structure is given as a SMILES string. Active and inactive are the calls of the source. The calls are words filed in the database; no cut-off is given here.

Sequence of Phosphatidylinositol 3-kinase catalytic subunit type 3 (Q8NEB9 whole entry, the tested form may be a part): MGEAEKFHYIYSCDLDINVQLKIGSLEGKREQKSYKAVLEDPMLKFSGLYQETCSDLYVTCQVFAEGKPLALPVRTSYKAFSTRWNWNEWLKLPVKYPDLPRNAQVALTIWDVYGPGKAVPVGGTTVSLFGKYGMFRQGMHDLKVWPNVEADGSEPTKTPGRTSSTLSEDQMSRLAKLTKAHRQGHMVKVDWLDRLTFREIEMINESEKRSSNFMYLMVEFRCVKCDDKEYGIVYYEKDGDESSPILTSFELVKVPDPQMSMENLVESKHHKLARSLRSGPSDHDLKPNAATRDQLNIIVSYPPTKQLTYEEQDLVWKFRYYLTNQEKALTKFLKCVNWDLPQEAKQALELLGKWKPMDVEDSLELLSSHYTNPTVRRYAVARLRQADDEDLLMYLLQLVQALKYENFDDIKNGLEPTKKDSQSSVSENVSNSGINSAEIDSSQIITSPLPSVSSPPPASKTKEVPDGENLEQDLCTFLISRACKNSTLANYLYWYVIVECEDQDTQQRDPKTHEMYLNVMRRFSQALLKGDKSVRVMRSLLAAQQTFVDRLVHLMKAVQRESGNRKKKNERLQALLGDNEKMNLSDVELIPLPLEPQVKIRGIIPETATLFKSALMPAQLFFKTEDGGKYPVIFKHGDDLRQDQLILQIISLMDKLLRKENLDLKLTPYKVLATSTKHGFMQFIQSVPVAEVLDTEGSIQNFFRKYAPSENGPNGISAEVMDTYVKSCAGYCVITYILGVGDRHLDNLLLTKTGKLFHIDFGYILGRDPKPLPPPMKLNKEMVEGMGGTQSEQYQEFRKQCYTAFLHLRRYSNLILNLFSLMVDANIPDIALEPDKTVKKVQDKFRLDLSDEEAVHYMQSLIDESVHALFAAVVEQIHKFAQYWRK

As for `C[C@@H]1COCCN1c1nc(-c2cnc(N)cc2C(F)F)nc(N2[C@H](C)COC[C@@H]2C)n1`, in the data set with Mus musculus [1], the inhibition result is “inactive”. For the same compound, the inhibition entry with Mus musculus [2] and in the data set on Mus musculus [6] was “Active” throughout. In addition, the Cmax in data set [3] turned out to be 1830 ng/mL; in data set [9] it was 1320 ng/mL. For the same compound, the Ki in data set [4] is 3.6 nM. The Activity entry in [5] and in [14] was “Non-Toxic” in each case. Also, the half-life at 5 µM in [7] is 8.17 h; in data set [15], 2.7 h. Also, the half-life in data set [8] was 2.2 h. For the same compound, the Tmax in [10] and in data set [11] was 0.5 h each time. On CYP1A1, the remaining at 1 h, 1 µM stood at 45.1%. In data set [12], this compound had a Kd of 65 nM. Further, the AUC at 96 h in data set [13] worked out at 2370 ng·h/mL.
For `C[C@@H]1COCCN1c1nc(-c2cnc(N)cc2C(F)F)nc(N2CCOCC2(C)C)n1`, the Ki in data set [4] was determined as 4.7 nM. For the same compound, in the data set with P-glycoprotein, the efflux ratio at 1 µM stood at 1.5. Further, the remaining at 1 h, 1 µM at CYP1A1 came out at 1.9%. The compound further came in with a Kd in [12] of 28 nM.
